How the values were obtained:
Canis familiaris [1] = experiment: Myocardial contractility in anesthetized dogs on intravenous administration; format: functional; conditions: Canis lupus familiaris, Myocardium
How it was run: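 Open-chest, pentobarbital-anesthetized dogs. Right ventricular contractility was measured with a Walton-Brodie strain-gauge arch sutured to the ventricle, baseline 50 g tension. Increasing iv doses via the femoral vein at 5-min intervals; peak responses recorded; vehicle controls given. ED50 by linear regression, mean ± SEM (n > 2) or mean ± range (n = 2).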

Canis familiaris [2] = experiment: Decreased mean arterial blood pressure in anesthetized dogs after intravenous administration; format: functional, Canis lupus familiaris
[3] = target: Phosphodiesterase; PDE3 & PDE4; experiment: (§1) Inhibition of Sarcoplasmic Reticulum cAMP Phosphodiesterase from canine myocardium; format: tissue-based, Canis lupus familiaris
How it was run: (§2)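 PDE came from free sarcoplasmic reticulum vesicles (fraction E) of canine ventricles, stored at -80 °C. Two-step assay with 1 μM cAMP substrate, run 60 min at room temperature (22 ± 2 °C). Enzyme was added to hydrolyze less than 20% of the substrate.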

Canis familiaris [4] = experiment: Increased heart rate in anesthetized dogs after intravenous administration; format: functional, Canis lupus familiaris
[5] = target: Phosphodiesterase; PDE3 & PDE4; experiment: as §1; format: tissue-based, Canis lupus familiaris; remark: listed apart in the source
How it was run: as §2, with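 “substrate. Inhibitors were dissolved in DMSO, with 2.5% v/v carryover. IC50 and 95% confidence limits were obtained by regression of the logit transformation.” for “substrate.”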

Structure (SMILES): O=C1CCC(c2ccc3c(c2)C2(CCCC2)C(=O)N3)=NN1
- ED50 (Canis familiaris [1]): 0.133 mg/kg
- Decrease in MAP (Canis familiaris [2]): 17%
- IC50 [3]: 0.93 µM
- Increase in HR (Canis familiaris [4]): 14%

Structure (SMILES): O=C1CCC(c2ccc3c(c2)C2(CCC2)C(=O)N3)=NN1
- ED50 (Canis familiaris [1]): 0.0348 mg/kg
- Decrease in MAP (Canis familiaris [2]): 17%
- IC50 [3]: 0.29 µM
- Increase in HR (Canis familiaris [4]): 13%

Structure (SMILES): CC1CC(=O)NN=C1c1ccc2c(c1)C1(CC1)C(=O)N2 (stereo not given)
- ED50 (Canis familiaris [1]): 0.0015 mg/kg
- Decrease in MAP (Canis familiaris [2]): 35%
- IC50 [3]: 0.013 µM
- Increase in HR (Canis familiaris [4]): 17%

Structure (SMILES): CC1CC(O)=NN=C1c1ccc(-n2ccnc2)cc1 (stereo not given) [CI-930]
- ED50 (Canis familiaris [1]): 0.013 mg/kg

Structure (SMILES): O=C1CCC(c2ccc(-n3ccnc3)cc2)=NN1 [IMAZODAN]
- ED50 (Canis familiaris [1]): 0.045 mg/kg

Structure (SMILES): CC1(C)C(=O)Nc2ccc(C3=NNC(=O)CC3)cc21 [INDOLIDAN]
- ED50 (Canis familiaris [1]): 0.0068 mg/kg
- Decrease in MAP (Canis familiaris [2]): 15.2%
- Ki [5]: 80 nM
- IC50 [3]: 0.13 µM
- Increase in HR (Canis familiaris [4]): 11.8%

Structure (SMILES): Cc1[nH]c(=O)c(C#N)cc1-c1ccncc1 [MILRINONE]
- ED50 (Canis familiaris [1]): 0.037 mg/kg

From ChEMBL document CHEMBL1123736, “Dihydropyridazinone cardiotonics: synthesis and inotropic activity of 5'-(1,4,5,6-tetrahydro-6-oxo-3-pyridazinyl)spiro[cycloalkane- 1,3'-[3H]indol]-2'(1'H)-ones” (J Med Chem, 1987)
